The values below come from ChEMBL document CHEMBL1152662, “Synthesis and biological evaluation of novel 2-(substituted phenylaminocarbonylmethylthio)-6-(2,6-dichlorobenzyl)-pyrimidin-4(3H)-ones as potent HIV-1 NNRTIs” (Bioorg Med Chem, 2009).

A short description of data set [1]: Selectivity index, ratio of CC50 for mock-infected human MT4 cells to EC50 for HIV1 3B infected in human MT4 cells. Type of data set: toxicity, cell-based. The note with it: read-out: Ratio CC50/EC50. In a few lines: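 Selectivity index calculated as CC50 over EC50, both from 5-day MTT viability readings in MT-4 cells, mock-infected or HIV-1 IIIB-infected, run in parallel triplicate wells.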

Data set [2] has as its system Human immunodeficiency virus 1. The experiment in a line: Antiviral activity against HIV1 3B infected in human MT4 cells assessed as inhibition of virus-induced cytopathic effect after 5 days by MTT assay. The data set is classed as functional, organism-based. Particulars: Human immunodeficiency virus 1, 3B, MT4, 120 h. The procedure, abridged: (§1)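 Compounds added at start in triplicate wells (stocks at 10× final) as serial fivefold dilutions; MT-4 cells at 6 × 10⁵ cells/mL infected with HIV-1 IIIB or HIV-2 ROD. Viability read by MTT 5 days post-infection at 540 and 690 nm, median OD of three wells. EC50 is the concentration giving 50% protection against virus-induced cytotoxicity.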
In general terms: Damage to the host cells serves as the signal in cytopathic effect assays.

Data set [3] can be described thus: Cytotoxicity against mock-infected human MT4 cells after 5 days by MTT assay. Type of data set: cell-based. In a few lines: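 Mock-infected MT-4 cells (6 × 10⁵ cells/mL) exposed in triplicate to serial fivefold dilutions, added at start from stocks at 10× final concentration. Viability measured by MTT after 5 days, absorbance at 540 and 690 nm, median OD of three wells. CC50 is the concentration lowering OD540 of mock-infected control by 50%.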
For orientation: Formazan colour is commonly taken as a measure of viable cells.

The test system of data set [4] is Human immunodeficiency virus 2. The data set can be described thus: Antiviral activity against HIV2 ROD infected in human MT4 cells assessed as inhibition of virus-induced cytopathic effect after 5 days by MTT assay. Particulars: Human immunodeficiency virus 2, ISOLATE ROD, MT4, 120 h. The data set is classed as functional, organism-based. In a few lines: as §1

The term EC50 denotes the concentration needed to bring the measured effect to its halfway point. A word on the CC50: it is the concentration at which the toxic effect on the cells reaches its halfway point. Lower therefore signals greater toxicity to the cells.

Turning to `O=C(CSc1nc(Cc2c(Cl)cccc2Cl)cc(=O)[nH]1)Nc1ccc(F)c(F)c1`, the selectivity ratio in data set [1] is ≥ 1. Further, the EC50 in data set [2] and in data set [4] was > 274 µM in each case. Further, the 50% cytotoxic concentration (CC50) at 120 h in data set [3] was > 274 µM.

Turning to `O=C(CSc1nc(Cc2c(Cl)cccc2Cl)cc(=O)[nH]1)Nc1ccc(Cl)c(Cl)c1`, the results for the concentration for a half-maximal effect (EC50) in data set [2] and in data set [4] were ≥ 84.6 µM and > 19.6 µM, respectively. The same molecule displayed a CC50 at 120 h in data set [3] of 19.6 µM.

On to `O=C(CSc1nc(Cc2c(Cl)cccc2Cl)cc(=O)[nH]1)Nc1ccc(F)c(Cl)c1`, for which, in data set [1], the selectivity ratio is < 1. Further, the EC50 in data set [2] and in data set [4] was > 264 µM throughout. In addition, the CC50 at 120 h in data set [3] is > 264 µM.

As for `COc1ccc(NC(=O)CSc2nc(Cc3c(Cl)cccc3Cl)c(C)c(=O)[nH]2)cc1`, the selectivity ratio in data set [1] was 4. For the same molecule, the EC50 is 2.74 µM in data set [2] and > 10.8 µM in data set [4]. Further, half-maximal cytotoxicity in data set [3] (CC50 at 120 h) was put at 10.8 µM.

Consider `O=C(CSc1nc(Cc2c(Cl)cccc2Cl)cc(=O)[nH]1)Nc1ccc([N+](=O)[O-])cc1`, for which, in data set [1], the selectivity ratio is > 130. Moreover, the EC50 was 2.07 µM in data set [2] and > 269 µM in data set [4]. Besides, the CC50 at 120 h in data set [3] was > 269 µM.

On to `COc1ccc(NC(=O)CSc2nc(Cc3c(Cl)cccc3Cl)cc(=O)[nH]2)cc1OC`, for which the selectivity ratio in data set [1] amounted to 28. Further, the values for the EC50 in data set [2] and in data set [4] were 4.48 µM and > 166 µM, respectively. In data set [3], the half-maximal cytotoxic concentration (CC50) at 120 h is 166 µM.

`Cc1c(Cc2c(Cl)cccc2Cl)nc(SCC(=O)Nc2ccc(F)c(F)c2)[nH]c1=O`: in data set [1], the selectivity ratio was > 387. The values for the EC50 in data set [2] and in data set [4] were 0.69 µM and > 266 µM, respectively. Also, the 50% cytotoxic concentration (CC50) at 120 h in data set [3] is > 266 µM.

Consider `Cc1ccc(NC(=O)CSc2nc(Cc3c(Cl)cccc3Cl)cc(=O)[nH]2)cc1`, for which the selectivity ratio in data set [1] was ≥ 54. Also, the EC50 in data set [2] was 0.88 µM; in data set [4] it was > 47.4 µM. For the same molecule, in data set [3], the CC50 at 120 h is ≥ 47.4 µM.

As for `Cc1c(Cc2c(Cl)cccc2Cl)nc(SCC(=O)Nc2ccc(Br)cc2)[nH]c1=O`, the selectivity ratio in data set [1] was > 1330. For the same molecule, the EC50 in data set [2] is 0.18 µM; in data set [4], > 244 µM. In data set [3], the CC50 at 120 h is > 244 µM.

On to `COc1ccc(NC(=O)CSc2nc(Cc3c(Cl)cccc3Cl)cc(=O)[nH]2)cc1`, for which, in data set [1], the selectivity ratio stood at 28. In addition, the EC50 in data set [2] was 0.92 µM; in data set [4], > 25.2 µM. Besides, in data set [3], the CC50 at 120 h turned out to be 25.5 µM.

In the case of `Cc1c(Cc2c(Cl)cccc2Cl)nc(SCC(=O)Nc2ccc(Cl)cc2)[nH]c1=O`, in data set [1], the selectivity ratio is > 836. In addition, the EC50 was 0.32 µM in data set [2] and > 267 µM in data set [4]. The CC50 at 120 h in data set [3] is > 267 µM.

For the molecule `COc1ccc(NC(=O)CSc2nc(Cc3c(Cl)cccc3Cl)c(C)c(=O)[nH]2)cc1OC`, the selectivity ratio in data set [1] is > 175. Also, the EC50 in data set [2] was 1.45 µM; in data set [4], > 253 µM. For the same molecule, the CC50 at 120 h in data set [3] is > 253 µM.

On to `O=C(CSc1nc(Cc2c(Cl)cccc2Cl)cc(=O)[nH]1)Nc1ccc(Br)cc1`, for which the selectivity ratio in data set [1] was 31. Moreover, the results for the EC50 in data set [2] and in data set [4] were 0.74 µM and > 22.8 µM, respectively. In addition, the CC50 at 120 h in data set [3] worked out at 22.8 µM.

For the molecule `Cc1c(Cc2c(Cl)cccc2Cl)nc(SCC(=O)Nc2ccc([N+](=O)[O-])cc2)[nH]c1=O`, the selectivity ratio in data set [1] was > 264. For the same molecule, the EC50 was 0.99 µM in data set [2] and ≥ 45.8 µM in data set [4]. In data set [3], the CC50 at 120 h is > 261 µM.

`Cc1c(Cc2c(Cl)cccc2Cl)nc(SCC(=O)Nc2ccc(F)c(Cl)c2)[nH]c1=O`: the selectivity ratio in data set [1] was ≥ 1. The EC50 in data set [2] is ≥ 41.1 µM; in data set [4], > 257 µM. For the same molecule, in data set [3], the CC50 at 120 h is > 257 µM.

On to `Cc1c(Cc2c(Cl)cccc2Cl)nc(SCC(=O)Nc2ccc(Cl)c(Cl)c2)[nH]c1=O`, for which the selectivity ratio in data set [1] is ≥ 88. Besides, the EC50 was ≥ 2.82 µM in data set [2] and > 248 µM in data set [4]. The CC50 at 120 h in data set [3] is > 248 µM.

`O=C(CSc1nc(Cc2c(Cl)cccc2Cl)cc(=O)[nH]1)Nc1ccc(Cl)cc1`: the selectivity ratio in data set [1] turned out to be 23. Further, the 50% effective concentration (EC50) was 0.95 µM in data set [2] and > 24.8 µM in data set [4]. Moreover, in data set [3], the CC50 at 120 h was determined as 24.8 µM.
